Data published in publication PMC3584523 (International Journal of Oncology, 2011).
Entries after “also recorded” stand apart in the source; their conditions may differ. Each block holds one molecule with its values, some of them ahead of it.

Columns and labels:
[1] = molecular target: T1, human recombinant LPA1 receptor (Homo sapiens, UniProt Q92633); assay: Calcium flux assay, LPA1 agonist activity; assay type: cell-based; details: human LPA1-expressing Chem-1 cells; for agonist activity at the LPA1 receptor (calcium flux): 0.0045–10 μM
Procedure, shortened: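 Chem-1 stable cell line expressing human recombinant LPA1, loaded with Fluo-4 NW. Test compound, the racemic reference or oleoyl-LPA reference agonist was added as an eight-point 3-fold serial dilution starting at 10 μM (0.0045–10 μM), and calcium flux stimulation was measured. The reference agonist's EC80 was derived from its dose-response.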

[2] = test system: 4T1 mouse mammary cancer cells; assay: LPA-induced cell invasion assay; assay type: cell-based; details: LPA 5 μM as chemoattractant; Debio 0719 1 and 5 μM; 24 h
Procedure, shortened: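 4T1 cells were grown in DMEM with 10% FBS and penicillin/streptomycin at 37°C, 5% CO2. 2×10^5 cells were placed in the upper compartment of Matrigel-coated 8-μm filter chambers with or without test compound. LPA with 1% FBS was in the lower chamber. After 24 h at 37°C, cells that crossed the filter were fixed, stained and counted in 10 random fields (×40) and reported as cells/mm2.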

LPA3 = molecular target: T2, LPA3 (Homo sapiens, UniProt Q9UBY5); assay: Antagonist activity at LPA3; assay type: cell-based; details: read-out: IC50, antagonist activity at LPA3
T2 sequence (Q9UBY5 1-353): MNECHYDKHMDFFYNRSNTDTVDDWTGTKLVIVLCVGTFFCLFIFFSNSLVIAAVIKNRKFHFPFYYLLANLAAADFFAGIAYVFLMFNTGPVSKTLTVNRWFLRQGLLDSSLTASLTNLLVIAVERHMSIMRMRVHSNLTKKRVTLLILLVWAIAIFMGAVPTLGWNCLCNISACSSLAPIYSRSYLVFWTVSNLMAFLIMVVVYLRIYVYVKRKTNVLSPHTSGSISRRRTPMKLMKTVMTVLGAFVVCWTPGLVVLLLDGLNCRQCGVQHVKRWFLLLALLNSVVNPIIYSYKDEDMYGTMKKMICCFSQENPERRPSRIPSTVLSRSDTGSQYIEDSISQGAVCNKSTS

4T1 cells [3] = assay: Orthotopic 4T1 model, adjuvant treatment day 15 to 35; assay type: in vivo, mouse; details: 25 or 50 mg/kg per os twice daily after tumor resection at day 14
Procedure, shortened: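 To count disseminated tumour cells, marrow was flushed from tibias and femurs and plated in complete medium with 6-thioguanine 10 μM, which only the naturally resistant 4T1 cells survive. After two weeks the clones were fixed, stained and counted, and reported as clones/mm2.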

[4] = molecular target: T1, human recombinant LPA1 receptor; assay: Calcium flux assay, antagonism of LPA-induced calcium flux; assay type: cell-based; details: for IC50: read-out: IC50, inhibition of LPA-induced calcium flux, human LPA1-expressing Chem-1 cells, 1 μM Oleoyl LPA
4T1 cells [5] = assay: Orthotopic 4T1 mammary fat pad model, treatment day 0 to 14; assay type: in vivo, mouse
[6] = Pharmacokinetic study in male CD-1 mice; assay type: in vivo, mouse
Procedure, shortened: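 Male CD-1 mice received test compound in 10% DMA, 5% Cremophor EL and 85% saline. It was given either as an intravenous 5 mg/kg bolus into the jugular vein or by oral gavage at 50 mg/kg. Retro-orbital blood was taken into sodium heparin, n=3 per time point. Plasma was spiked with methanol and lovastatin internal standard, vortexed, centrifuged and measured by LC/MS. Parameters are given as means.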

[7] = test system: breast cancer cell-mediated bone metastases; details: treatment of bone metastatic animals; cited from earlier work

T1 sequence (Q92633 whole entry): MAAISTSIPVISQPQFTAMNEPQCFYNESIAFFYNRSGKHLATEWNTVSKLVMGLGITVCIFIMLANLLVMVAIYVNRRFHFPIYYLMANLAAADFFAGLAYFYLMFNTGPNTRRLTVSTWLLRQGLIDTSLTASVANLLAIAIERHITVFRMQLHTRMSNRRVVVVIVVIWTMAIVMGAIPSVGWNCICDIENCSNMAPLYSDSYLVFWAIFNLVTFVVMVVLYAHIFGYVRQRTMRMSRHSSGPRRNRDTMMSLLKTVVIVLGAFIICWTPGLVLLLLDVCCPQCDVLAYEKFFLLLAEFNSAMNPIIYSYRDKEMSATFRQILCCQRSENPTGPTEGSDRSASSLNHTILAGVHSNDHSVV

EC50 ([1]; read-out: EC50, stimulation of calcium flux): 490 nM
SMILES: CCCCCCCC/C=C\CCCCCCCC(=O)OC[C@@H](O)COP(=O)(O)O [oleoyl LPA, Lysophosphatidic acid (LPA, Oleoyl C18:1), reference compound]

SMILES: Cc1noc(-c2ccc(CSCCC(=O)O)cc2)c1NC(=O)O[C@H](C)c1ccccc1Cl [Debio 0719]
agonist activity at the LPA1 receptor (calcium flux) [1]: no agonist activity; also recorded: did not demonstrate any agonist effects
LPA-induced 4T1 cell invasion [2]: dose-dependently blocked
IC50 (LPA3): 660 nM
number of 4T1-DTCs rescued from bone marrow vs vehicle (4T1 cells [3]): no statistically significant difference
potency relative to Ki16425 at inhibiting LPA1-induced calcium flux ([4]; ratio of IC50 values): 2 fold
IC50 [4]: 60 nM
inhibition of number of lung metastasis foci (4T1 cells [5]; 50 mg/kg per os twice daily, day 0 to 14, sacrifice day 35, p=0.022): 62%
inhibition of total area of lung metastases (4T1 cells [5]; 50 mg/kg per os twice daily, day 0 to 14, sacrifice day 35, p=0.029): 89%
tolerability (mouse weight gain, deleterious effects) (4T1 cells [5]; 25 and 50 mg/kg per os twice daily, day 0 to 14, female BALB/c mice): well tolerated; also recorded: did not induce noticeable deleterious effects
burden (weight) of resected primary tumors vs untreated (4T1 cells [5]; 25 and 50 mg/kg per os twice daily, day 0 to 14, tumors resected day 14): no difference
rescue of 4T1-DTCs from bone marrow (4T1 cells [5]; either high or low dose, day 0 to 14, sacrifice day 35): not able to rescue any 4T1-DTCs
reduction in the area of lung metastasis foci (4T1 cells [5]; lower dosing (25 mg/kg per os twice daily), day 0 to 14, p=0.053): did not reach statistical significance
expression of mitotic marker Ki-67 in primary tumors vs untreated (4T1 cells [5]; per os twice daily, day 0 to 14, immunohistochemistry): similar
tolerability after oral exposure [6]: well tolerated
Plasma clearance ([6]; intravenous 5 mg/kg): 111 mL/min/kg
Time to maximum concentration ([6]; intravenous 5 mg/kg): 0.08 h
plasma concentration by 4 h ([6]; intravenous 5 mg/kg): ~ 1 nM
Bioavailability ([6]; oral 50 mg/kg): 14.41 % EF
Time to maximum concentration ([6]; oral 50 mg/kg): 0.25 h
plasma concentration by 8 h ([6]; oral 50 mg/kg): ~ 10 nM
time of peak plasma concentration ([6]; oral 50 mg/kg): 15 min
oral bioavailability ([6]; oral 50 mg/kg, no unit in text): 14.41

agonist activity at the LPA1 receptor (calcium flux) [1]: no agonist activity
IC50 [4]: 2800 nM
SMILES: Cc1noc(-c2ccc(CSCCC(=O)O)cc2)c1NC(=O)O[C@@H](C)c1ccccc1Cl [Debio 0719-425(S)]

agonist activity at the LPA1 receptor (calcium flux) [1]: no agonist activity
IC50 (LPA3): 2300 nM
IC50 [4]: 130 nM
SMILES: Cc1noc(-c2ccc(CSCCC(=O)O)cc2)c1NC(=O)OC(C)c1ccccc1Cl (centres unmarked) [Ki16425, reference compound]
progression of bone metastases [7]: inhibits efficiently the progression of bone metastases
